Measurements published in ChEMBL document CHEMBL1811802, “Synthesis and significant cytostatic activity of 7-hetaryl-7-deazaadenosines” (J Med Chem, 2011).

Assays:
[1] = test system: BT-549; experiment: Cytostatic activity against human BT549 cells after 5 days by SRB assay; format: functional; conditions: BT-549, 120 h
In short: (§1)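 Cells seeded per line density, overnight at 37 °C; day-zero plate TCA-fixed. 5-fold serial dilutions added, 5-day incubation; TCA fixation, 0.057% SRB in 1% acetic acid 30 min, dye dissolved in 10 mM Tris pH 10.5, A500. Growth relative to day-zero and untreated; GIC50 from sigmoidal dose–response fit; mean of two independent experiments.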

[2] = test system: DU-145; experiment: Cytostatic activity against human DU145 cells after 5 days by SRB assay; format: functional; conditions: DU-145, 120 h; in short: as §1
[3] = test system: MT4; experiment: Cytostatic activity against human MT4 cells after 5 days by SRB assay; format: functional; conditions: MT4, 120 h
[4] = test system: A549; experiment: Cytostatic activity against human A549 cells after 5 days by SRB assay; format: functional; conditions: A549, 120 h; in short: as §1
[5] = test system: DU-145; experiment: Metabolic stability in human DU145 cells assessed as sodium ((2R,3S,4R,5R)-5-(4-amino-7H-pyrrolo[2,3-d]pyrimidin-7-yl)-3,4-dihydroxytetrahydrofuran-2-yl)methyl hydrogentriphosphate-NTP formation per million of cells at 10 uM after 6 hrs by LC/MS/MS analysis; format: ADME, cell-based; conditions: du-145, 6 h
In short: (§2)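 Du145 seeded at 60% confluence in MEM/10% FBS; next day exposed to 10 μM compound for 6 or 24 h. Cells trypsinized, extracted in 70% MeOH, dried, resuspended in 1 mM ammonium phosphate pH 8.5. Nucleoside, NMP and NTP quantified by ion-pairing (dimethylhexylamine) LC/MS/MS against untreated-cell-extract standard curves; pmol per million cells.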

[6] = Cytostatic activity against human Hs578 cells after 5 days by SRB assay; format: functional; conditions: Hs578, 120 h; in short: as §1
[7] = test system: DU-145; experiment: Metabolic stability in human DU145 cells assessed as nucleoside formation per million of cells at 10 uM after 6 hrs by LC/MS/MS analysis; format: ADME, cell-based; conditions: du-145, 6 h; in short: as §2
[8] = test system: DU-145; experiment: Metabolic stability in human DU145 cells assessed as sodium ((2R,3S,4R,5R)-5-(4-amino-7H-pyrrolo[2,3-d]pyrimidin-7-yl)-3,4-dihydroxytetrahydrofuran-2-yl)methyl hydrogentriphosphate-NTP formation per million of cells at 10 uM after 24 hrs by LC/MS/MS analysis; format: ADME, cell-based; conditions: du-145, 24 h; in short: as §2
[9] = test system: NCI-H23; experiment: Cytostatic activity against human NCI-H23 cells after 5 days by SRB assay; format: functional; conditions: NCI-H23, 120 h; in short: as §1
[10] = Cytotoxicity against human HeLaS3 cells after 3 days by XTT assay; format: functional, cell-based; conditions: HeLa S3, 72 h
In short: (§3)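 Suspension-grown cell lines, 3-day compound incubation; viability read by XTT metabolic assay; IC50 averaged from four independent experiments.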

[11] = test system: HCT-15; experiment: Cytostatic activity against human HCT15 cells after 5 days by SRB assay; format: functional; conditions: HCT-15, 120 h; in short: as §1
[12] = test system: PC-3; experiment: Cytostatic activity against human PC3 cells after 5 days by SRB assay; format: functional; conditions: PC-3, 120 h; in short: as §1
[13] = test system: DU-145; experiment: Metabolic stability in human DU145 cells assessed as sodium ((2R,3S,4R,5R)-5-(4-amino-7H-pyrrolo[2,3-d]pyrimidin-7-yl)-3,4-dihydroxytetrahydrofuran-2-yl)methyl hydrogenphosphate-NMP formation per million of cells at 10 uM after 6 hrs by LC/MS/MS analysis; format: ADME, cell-based; conditions: du-145, 6 h; in short: as §2
[14] = test system: HL-60; experiment: Cytotoxicity against human HL60 cells after 3 days by XTT assay; format: functional, cell-based; conditions: HL-60, 72 h; in short: as §3
[15] = test system: CCRF-CEM; experiment: Cytotoxicity against human CCRF-CEM cells after 3 days by XTT assay; format: functional, cell-based; conditions: 72 h; in short: as §3
[16] = target: Adenosine kinase (Homo sapiens, UniProt P55263); experiment: Inhibition of human ADK using [3H]-adenosine by scintillation counting
Sequence of Adenosine kinase (P55263 whole entry): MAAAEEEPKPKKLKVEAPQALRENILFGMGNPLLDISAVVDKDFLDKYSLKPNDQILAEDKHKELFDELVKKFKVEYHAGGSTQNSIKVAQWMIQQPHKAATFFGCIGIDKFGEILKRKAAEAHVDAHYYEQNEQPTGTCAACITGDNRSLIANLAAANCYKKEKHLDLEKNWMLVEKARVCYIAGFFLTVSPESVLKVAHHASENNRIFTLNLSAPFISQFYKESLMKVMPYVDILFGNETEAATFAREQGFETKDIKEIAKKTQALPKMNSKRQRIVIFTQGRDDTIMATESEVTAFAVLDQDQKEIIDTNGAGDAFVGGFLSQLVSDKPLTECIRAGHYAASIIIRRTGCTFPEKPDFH

[17] = test system: DU-145; experiment: Metabolic stability in human DU145 cells assessed as sodium ((2R,3S,4R,5R)-5-(4-amino-7H-pyrrolo[2,3-d]pyrimidin-7-yl)-3,4-dihydroxytetrahydrofuran-2-yl)methyl hydrogenphosphate-NMP formation per million of cells at 10 uM after 24 hrs by LC/MS/MS analysis; format: ADME, cell-based; conditions: du-145, 24 h; in short: as §2
[18] = test system: HCT-116; experiment: Cytostatic activity against human HCT116 cells after 5 days by SRB assay; format: functional; conditions: HCT-116, 120 h; in short: as §1
[19] = test system: DU-145; experiment: Metabolic stability in human DU145 cells assessed as nucleoside formation per million of cells at 10 uM after 24 hrs by LC/MS/MS analysis; format: ADME, cell-based; conditions: du-145, 24 h; in short: as §2
[20] = Cytotoxicity against mouse P388D1 cells after 3 days by MTT assay; format: functional, cell-based; conditions: P388D1, 72 h
[21] = test system: LNCaP; experiment: Cytotoxicity against human LNCAP cells after 3 days by MTT assay; format: functional, cell-based; conditions: 72 h
[22] = test system: SK-OV-3; experiment: Cytotoxicity against human SKOV3 cells after 3 days by MTT assay; format: functional, cell-based; conditions: SK-OV-3, 72 h
[23] = test system: MAT-Ly-Lu; experiment: Cytotoxicity against rat MAT-LyLu cells after 3 days by MTT assay; format: functional, cell-based; conditions: 72 h
[24] = test system: K562; experiment: Cytotoxicity against human paclitaxel resistant K562 cells after 3 days by MTT assay; format: functional, cell-based; conditions: K562, 72 h
[25] = test system: SK-MEL-2; experiment: Cytotoxicity against human SK-MEL-2 cells after 3 days by MTT assay; format: functional, cell-based; conditions: SK-MEL-2, 72 h
[26] = test system: EL4; experiment: Cytotoxicity against mouse EL4 cells after 3 days by MTT assay; format: functional, cell-based; conditions: EL4, 72 h
[27] = Cytotoxicity against human U87MG cells after 3 days by MTT assay; format: functional, cell-based, U-87MG ATCC; conditions: U-87 MG, 72 h
[28] = test system: BV-173; experiment: Cytotoxicity against human BV173 cells after 3 days by MTT assay; format: functional, cell-based; conditions: BV-173, 72 h
[29] = test system: PC-3; experiment: Cytotoxicity against human PC3 cells after 3 days by MTT assay; format: functional, cell-based; conditions: PC-3, 72 h
[30] = test system: BJ; experiment: Cytotoxicity against human BJ cells after 3 days by MTT assay; format: cell-based; conditions: 72 h
[31] = Cytotoxicity against human CEM-DNR-bulk cells after 3 days by MTT assay; format: functional, cell-based; conditions: 72 h
[32] = Cytotoxicity against human NCI-H146 cells after 3 days by MTT assay; format: functional, cell-based; conditions: NCI-H146, 72 h
[33] = test system: HCT-116; experiment: Cytotoxicity against human HCT116 cells after 3 days by MTT assay; format: functional, cell-based; conditions: HCT-116, 72 h
[34] = test system: HT-29; experiment: Cytotoxicity against human HT-29 cells after 3 days by MTT assay; format: functional, cell-based; conditions: HT-29, 72 h
[35] = test system: MDA-MB-231; experiment: Cytotoxicity against human MDA-MB-231 cells after 3 days by MTT assay; format: functional, cell-based; conditions: MDA-MB-231, 72 h
[36] = test system: BT-549; experiment: Cytotoxicity against human BT549 cells after 3 days by MTT assay; format: functional, cell-based; conditions: BT-549, 72 h
[37] = test system: C6; experiment: Cytotoxicity against rat C6 cells after 3 days by MTT assay; format: functional, cell-based; conditions: C6, 72 h
[38] = test system: MCF7; experiment: Cytotoxicity against human MCF7 cells after 3 days by MTT assay; format: functional, cell-based; conditions: MCF7, 72 h
[39] = test system: K562; experiment: Cytotoxicity against human K562 cells after 3 days by MTT assay; format: functional, cell-based; conditions: K562, 72 h
[40] = test system: HPAC; experiment: Cytotoxicity against human HPAC cells after 3 days by MTT assay; format: functional, cell-based; conditions: 72 h
[41] = test system: HeLa; experiment: Cytotoxicity against human HeLa cells after 3 days by MTT assay; format: functional, cell-based; conditions: 72 h
[42] = test system: CT26; experiment: Cytotoxicity against mouse CT26 cells after 3 days by MTT assay; format: functional, cell-based; conditions: CT26, 72 h
[43] = test system: L1210; experiment: Cytotoxicity against mouse L1210 cells after 3 days by MTT assay; format: functional, cell-based; conditions: L1210, 72 h
[44] = Cytotoxicity against human MES-SA cells after 3 days by MTT assay; format: functional, cell-based; conditions: 72 h
[45] = test system: SK-N-AS; experiment: Cytotoxicity against human SK-N-AS cells after 3 days by MTT assay; format: functional, cell-based; conditions: 72 h

Nc1ncnc2c1c(-c1ccccc1)cn2[C@@H]1O[C@H](CO)[C@@H](O)[C@H]1O
GI50 [1]: > 20000 nM | GI50 [2]: > 20000 nM | GI50 [3]: > 20000 nM | GI50 [4]: > 20000 nM | Stability [5]: 0.13 pmol | GI50 [6]: > 20000 nM | Stability [7]: 32.91 pmol | Stability [8]: 0.27 pmol | GI50 [9]: > 20000 nM | IC50 [10]: > 10000 nM | GI50 [11]: > 20 µM | GI50 [12]: > 20000 nM | Stability [13]: 6.23 pmol | IC50 [14]: > 10 µM | IC50 [15]: > 10000 nM | IC50 [16]: > 5 µM | Stability [17]: 6.68 pmol | GI50 [18]: > 20000 nM | Stability [19]: 68.8 pmol

Nc1ncnc2c1c(-c1ccsc1)cn2[C@@H]1O[C@H](CO)[C@@H](O)[C@H]1O
IC50 [20]: 76 nM | GI50 [1]: 28 nM | IC50 [21]: 68 nM | IC50 [22]: > 10 µM | GI50 [2]: 97 nM | GI50 [3]: 124 nM | GI50 [4]: 16 nM | IC50 [23]: 525 nM | IC50 [24]: 93 nM | GI50 [6]: 50 nM | IC50 [25]: > 10 µM | IC50 [26]: > 10 µM | GI50 [9]: 73 nM | IC50 [10]: 60 nM | IC50 [27]: > 10 µM | GI50 [12]: 1320 nM | IC50 [28]: 29 nM | IC50 [29]: > 10 µM | IC50 [14]: 6.62 µM | IC50 [30]: > 10 µM | IC50 [31]: 110 nM | IC50 [32]: > 10 µM | IC50 [33]: 194 nM | IC50 [15]: 110 nM | IC50 [34]: 184 nM | IC50 [35]: 82 nM | IC50 [16]: > 5 µM | IC50 [36]: 120 nM | GI50 [18]: 7 nM | IC50 [37]: 8.29 µM | IC50 [38]: 7.25 µM | IC50 [39]: 67 nM | IC50 [40]: 110 nM | IC50 [41]: 124 nM | IC50 [42]: 225 nM | IC50 [43]: 199 nM | IC50 [44]: 76 nM | IC50 [45]: > 10 µM
